We go through three compounds from ChEMBL document CHEMBL3421533, “The Discovery of Orally Bioavailable Tyrosine Threonine Kinase (TTK) Inhibitors: 3-(4-(heterocyclyl)phenyl)-1H-indazole-5-carboxamides as Anticancer Agents” (J Med Chem, 2015).

The nature of data set [1]: Antitumor activity against human HCT116 cells xenografted in nude mouse assessed as tumor growth inhibition at 30 mg/kg, po qd administered for 21 days measured on day 22 relative to vehicle-treated control. It is filed as functional. The settings on record: HCT-116, read-out: TGI. In general terms: Xenograft models place foreign cells or tissue in a host animal.
The target in data set [2] is T1, Dual specificity protein kinase TTK (Homo sapiens, UniProt P33981).
T1 sequence (P33981 whole entry): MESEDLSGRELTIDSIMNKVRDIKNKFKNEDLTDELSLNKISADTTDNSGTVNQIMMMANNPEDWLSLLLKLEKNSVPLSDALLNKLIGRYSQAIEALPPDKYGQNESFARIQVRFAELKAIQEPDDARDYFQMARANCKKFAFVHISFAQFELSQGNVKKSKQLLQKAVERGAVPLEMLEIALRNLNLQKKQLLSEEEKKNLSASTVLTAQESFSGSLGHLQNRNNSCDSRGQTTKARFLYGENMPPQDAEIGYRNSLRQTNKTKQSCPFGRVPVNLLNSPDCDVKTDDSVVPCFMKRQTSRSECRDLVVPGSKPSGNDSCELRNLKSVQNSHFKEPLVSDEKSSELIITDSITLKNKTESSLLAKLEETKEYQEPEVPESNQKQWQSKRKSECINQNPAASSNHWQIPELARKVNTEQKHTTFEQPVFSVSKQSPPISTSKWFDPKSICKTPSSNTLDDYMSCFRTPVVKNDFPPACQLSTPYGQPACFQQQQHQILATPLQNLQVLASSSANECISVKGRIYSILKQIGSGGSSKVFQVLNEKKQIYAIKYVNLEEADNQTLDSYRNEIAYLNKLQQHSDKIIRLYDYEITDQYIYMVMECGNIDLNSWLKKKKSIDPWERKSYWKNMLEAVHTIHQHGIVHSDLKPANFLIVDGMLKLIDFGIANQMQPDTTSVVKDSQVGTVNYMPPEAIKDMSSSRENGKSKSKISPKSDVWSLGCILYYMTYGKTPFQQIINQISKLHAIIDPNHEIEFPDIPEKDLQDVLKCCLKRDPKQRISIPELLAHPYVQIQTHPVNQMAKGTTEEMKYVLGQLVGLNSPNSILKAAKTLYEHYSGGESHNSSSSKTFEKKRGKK
Nature of the data set: Inhibition of amino terminal GST-fused full length human TTK using His6-SUMO-TTK-N as substrate preincubated for 15 mins prior to ATP addition by indirect ELISA detection system. For orientation: In an ELISA, binding on a coated surface is turned into a signal by an enzyme label.

The nature of data set [3]: Half life in rat liver microsomes at 1 uM by LC-MS analysis. The settings on record: liver microsomes. It is filed as ADME. For orientation: Liver microsomes are vesicles of endoplasmic reticulum, rich in cytochrome P450 enzymes.
The target of another data set is T2, Aurora kinase A (Homo sapiens, UniProt O14965).
T2 sequence (O14965 whole entry): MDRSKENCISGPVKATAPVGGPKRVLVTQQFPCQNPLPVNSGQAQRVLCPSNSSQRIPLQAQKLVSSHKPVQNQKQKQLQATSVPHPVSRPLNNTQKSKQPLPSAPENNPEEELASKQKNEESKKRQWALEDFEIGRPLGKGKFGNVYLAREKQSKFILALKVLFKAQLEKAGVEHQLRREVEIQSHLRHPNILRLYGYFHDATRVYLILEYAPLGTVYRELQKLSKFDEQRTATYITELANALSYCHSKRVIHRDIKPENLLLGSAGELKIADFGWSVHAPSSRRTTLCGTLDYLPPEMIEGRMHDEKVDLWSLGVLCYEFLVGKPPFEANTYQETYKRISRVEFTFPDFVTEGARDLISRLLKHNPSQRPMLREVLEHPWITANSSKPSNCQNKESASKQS
Nature of the data set: Inhibition of recombinant AURKA (unknown origin) preincubated for 15 mins prior to ATP addition by FRET-based homogenous assay.

A short description of data set [4]: Cytotoxicity against human HCT116 cells after 5 days by sulforhodamine B assay. Type of data set: functional, HCT-116. The settings on record: Homo sapiens, HCT-116, 120 h. In a few lines:
(§1)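 Cancer lines were seeded at 800–6000 cells per well according to growth rate, 24 h before compound overlay. After culture, cells were fixed in situ and stained with sulforhodamine B. GI50 values were derived by curve fitting.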

Another data set has as its system MDA-MB-468. Nature of the data set: Cytotoxicity against human MDA-MB-468 cells after 5 days by sulforhodamine B assay. It is filed as functional. Particulars: Homo sapiens, MDA-MB-468, 120 h. In a few lines: as §1
A short description of data set [5]: Half life in mouse liver microsomes at 1 uM by LC-MS analysis. Particulars: liver microsomes. Type of data set: ADME.
The target in data set [6] is Vascular endothelial growth factor receptor 2 (Homo sapiens, UniProt P35968). The data set is described as follows: Inhibition of recombinant KDR (unknown origin) preincubated for 15 mins prior to ATP addition by FRET-based homogenous assay.
Chain of Vascular endothelial growth factor receptor 2 (P35968 whole entry): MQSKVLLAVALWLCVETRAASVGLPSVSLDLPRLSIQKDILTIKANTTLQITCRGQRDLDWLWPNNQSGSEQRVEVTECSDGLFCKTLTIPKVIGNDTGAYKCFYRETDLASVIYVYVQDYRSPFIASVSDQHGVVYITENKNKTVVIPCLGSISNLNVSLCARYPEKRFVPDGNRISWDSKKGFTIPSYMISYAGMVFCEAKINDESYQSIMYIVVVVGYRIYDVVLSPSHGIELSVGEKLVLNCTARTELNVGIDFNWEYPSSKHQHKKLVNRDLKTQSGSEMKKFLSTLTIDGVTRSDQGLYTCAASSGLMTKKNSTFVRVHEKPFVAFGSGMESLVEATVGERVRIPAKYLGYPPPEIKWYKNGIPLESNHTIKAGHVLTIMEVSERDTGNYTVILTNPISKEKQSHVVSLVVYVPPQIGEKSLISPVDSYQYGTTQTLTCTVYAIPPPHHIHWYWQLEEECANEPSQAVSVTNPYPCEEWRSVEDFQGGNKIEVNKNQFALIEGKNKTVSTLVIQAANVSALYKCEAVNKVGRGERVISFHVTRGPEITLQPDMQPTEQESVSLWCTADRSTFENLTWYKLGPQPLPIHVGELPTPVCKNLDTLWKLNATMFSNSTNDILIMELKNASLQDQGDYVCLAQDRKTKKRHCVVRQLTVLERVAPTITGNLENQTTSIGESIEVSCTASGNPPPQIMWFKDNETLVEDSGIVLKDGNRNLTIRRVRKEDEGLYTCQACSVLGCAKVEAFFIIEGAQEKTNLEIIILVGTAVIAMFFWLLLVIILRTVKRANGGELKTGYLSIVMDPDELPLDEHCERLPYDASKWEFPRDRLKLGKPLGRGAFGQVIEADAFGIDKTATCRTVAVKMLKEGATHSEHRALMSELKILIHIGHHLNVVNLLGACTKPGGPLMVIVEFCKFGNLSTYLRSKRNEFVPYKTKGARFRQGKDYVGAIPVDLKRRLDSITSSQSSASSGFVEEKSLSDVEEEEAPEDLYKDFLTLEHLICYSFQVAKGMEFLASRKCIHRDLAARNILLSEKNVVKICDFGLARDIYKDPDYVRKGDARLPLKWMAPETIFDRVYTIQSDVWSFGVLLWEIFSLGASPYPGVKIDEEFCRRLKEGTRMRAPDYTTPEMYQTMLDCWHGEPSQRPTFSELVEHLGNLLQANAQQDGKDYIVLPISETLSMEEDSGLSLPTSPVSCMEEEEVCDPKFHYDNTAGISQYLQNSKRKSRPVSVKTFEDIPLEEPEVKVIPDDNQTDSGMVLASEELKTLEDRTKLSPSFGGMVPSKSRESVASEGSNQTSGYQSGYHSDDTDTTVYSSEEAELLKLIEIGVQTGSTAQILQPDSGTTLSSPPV
Data set [7] has as its target Aurora kinase B/Inner centromere protein (Homo sapiens, UniProt Q96GD4). Nature of the data set: Inhibition of AURKB/INCENP (unknown origin) preincubated for 15 mins prior to ATP addition by FRET-based homogenous assay. Type of data set: protein-complex assay. In a few lines: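 The enzyme was AURKB/INCENP in a FRET-based homogeneous assay run to kit specifications, with ATP at 128 μM. […] Each IC50 came from a single determination, reported with its standard fitting error.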

For data set [8], the target named is T1, Dual specificity protein kinase TTK. Nature of the data set: Inhibition of TTK (unknown origin) using p38 MAPK as substrate by fluorescence assay.

SMILES strings stand for the structures.

Chain of Aurora kinase B/Inner centromere protein (Q96GD4 whole entry): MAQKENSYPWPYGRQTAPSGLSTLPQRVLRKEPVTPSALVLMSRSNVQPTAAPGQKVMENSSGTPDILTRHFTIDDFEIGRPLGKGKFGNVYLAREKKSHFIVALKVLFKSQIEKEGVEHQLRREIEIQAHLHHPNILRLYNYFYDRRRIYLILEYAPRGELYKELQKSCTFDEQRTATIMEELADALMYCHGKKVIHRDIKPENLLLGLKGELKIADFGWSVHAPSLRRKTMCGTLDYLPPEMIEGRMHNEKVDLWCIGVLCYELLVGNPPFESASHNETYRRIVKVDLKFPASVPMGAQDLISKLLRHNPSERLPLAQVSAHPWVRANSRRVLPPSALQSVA
Chain of Aurora kinase B/Inner centromere protein (Q9NQS7 whole entry, further chain): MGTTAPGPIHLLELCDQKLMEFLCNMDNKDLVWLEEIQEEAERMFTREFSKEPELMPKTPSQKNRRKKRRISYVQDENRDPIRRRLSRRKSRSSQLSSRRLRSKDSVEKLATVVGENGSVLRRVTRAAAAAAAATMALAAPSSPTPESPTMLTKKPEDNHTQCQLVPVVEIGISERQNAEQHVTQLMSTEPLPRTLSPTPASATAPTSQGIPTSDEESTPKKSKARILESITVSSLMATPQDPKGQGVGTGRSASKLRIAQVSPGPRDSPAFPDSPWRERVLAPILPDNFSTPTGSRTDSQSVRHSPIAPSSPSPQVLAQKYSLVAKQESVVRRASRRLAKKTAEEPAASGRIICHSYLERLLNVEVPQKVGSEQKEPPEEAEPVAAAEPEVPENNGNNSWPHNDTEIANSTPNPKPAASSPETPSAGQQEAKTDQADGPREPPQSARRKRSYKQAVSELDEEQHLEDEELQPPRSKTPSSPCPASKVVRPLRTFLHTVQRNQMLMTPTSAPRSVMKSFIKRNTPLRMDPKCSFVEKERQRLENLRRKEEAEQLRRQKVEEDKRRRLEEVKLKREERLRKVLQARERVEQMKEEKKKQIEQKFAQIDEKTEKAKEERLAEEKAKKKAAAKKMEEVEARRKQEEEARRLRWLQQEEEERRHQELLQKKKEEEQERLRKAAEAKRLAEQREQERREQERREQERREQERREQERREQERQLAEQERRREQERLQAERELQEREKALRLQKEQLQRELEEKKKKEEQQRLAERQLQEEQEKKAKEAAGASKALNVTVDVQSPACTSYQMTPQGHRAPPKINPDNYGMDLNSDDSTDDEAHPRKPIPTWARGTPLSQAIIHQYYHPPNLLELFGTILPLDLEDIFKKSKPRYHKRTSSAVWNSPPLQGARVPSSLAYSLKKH

As for `Cc1cc(N2CCOCC2)ccc1Nc1nc(NC2CCCCC2)c2nc[nH]c2n1`, the inhibition in vivo at 30 mg/kg in [1] worked out at 49%.

With `O=C(NCC1(N2CCOCC2)CCCCC1)c1ccc2[nH]nc(-c3ccc(N4CCOCC4)cc3)c2c1`, the IC50 (as a rule, the concentration that gives 50% inhibition) was 7.7 nM in data set [2], 2300 nM on Aurora kinase A, 3800 nM in data set [6] and 750 nM in [7]. Moreover, the results for the half-life at 1 µM in data set [3] and in data set [5] were 1.5 min and 1.7 min, respectively. Further, the GI50 (commonly the concentration at which growth is held to half of that of the control) in [4] amounted to 39 nM; in the data set on MDA-MB-468 it was 190 nM.

For `CC(C)(O)CNc1cc(NC2CCCCC2)nn2c(-c3ccc(C(=O)NC4CC4)cc3)cnc12`, in data set [8], it took 13 nM to reach half-maximal inhibition (IC50).
